ChEMBL document CHEMBL3120161, “Antimycobacterial activity of nitrogen heterocycles derivatives: bipyridine derivatives. Part III” (Eur J Med Chem, 2014)
Values after ≈ are worked out from the molar mass of the structure shown.

How the values were obtained:
[1] = test system: Mycobacterium tuberculosis; assay: Antimycobacterial activity against Mycobacterium tuberculosis H37Rv ATCC 27294 at 0.16 to 0.31 ug/ml after 7 days by microplate Alamar blue assay relative to control; assay type: functional
Procedure, shortened: (§1)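 Cycle 1 HTS MABA: M. tuberculosis H37Rv ATCC 27294 in 7H12 broth, 384-well, final 1% DMSO. Ten twofold dilutions, typically 100 to 0.195 µg/mL. Amikacin controls at 0.17 and 3.20 µM; the high level serves as background for percent inhibition. 7 days at 37 °C, ~95% humidity. Fluorescence read at 535 nm excitation / 590 nm emission.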

[2] = test system: Mycobacterium tuberculosis; assay: Antimycobacterial activity against Mycobacterium tuberculosis H37Rv ATCC 27294 after 7 days by broth microdilution assay; assay type: functional; conditions: H37Rv ATCC 27294, 168 h; procedure, shortened: as §1
[3] = test system: Mycobacterium tuberculosis; assay: Antimycobacterial activity against Mycobacterium tuberculosis H37Rv ATCC 27294 at 0.63 ug/ml after 7 days by microplate Alamar blue assay relative to control; assay type: functional; conditions: H37Rv ATCC 27294, 168 h; procedure, shortened: as §1
[4] = test system: Mycobacterium tuberculosis; assay: Antimycobacterial activity against Mycobacterium tuberculosis H37Rv ATCC 27294 at 0.08 ug/ml after 7 days by microplate Alamar blue assay relative to control; assay type: functional; conditions: H37Rv ATCC 27294, 168 h
[5] = test system: Mycobacterium tuberculosis; assay: Antimycobacterial activity against Mycobacterium tuberculosis H37Rv ATCC 27294 at 1.25 to 5 ug/ml after 7 days by microplate Alamar blue assay relative to control; assay type: functional; procedure, shortened: as §1
[6] = test system: Mycobacterium tuberculosis; assay: Antimycobacterial activity against Mycobacterium tuberculosis H37Rv ATCC 27294 after 7 days by microplate Alamar blue assay; assay type: functional, organism-based; conditions: H37Rv ATCC 27294, 168 h; procedure, shortened: as §1
[7] = test system: Mycobacterium tuberculosis; assay: Antimycobacterial activity against Mycobacterium tuberculosis H37Rv ATCC 27294 at 50 ug/ml after 7 days by microplate Alamar blue assay relative to control; assay type: functional; conditions: H37Rv ATCC 27294, 168 h; procedure, shortened: as §1
[8] = test system: Mycobacterium tuberculosis; assay: Antimycobacterial activity against Mycobacterium tuberculosis H37Rv ATCC 27294 at 100 ug/ml after 7 days by microplate Alamar blue assay relative to control; assay type: functional; conditions: H37Rv ATCC 27294, 168 h; procedure, shortened: as §1
[9] = test system: Mycobacterium tuberculosis; assay: Antimycobacterial activity against Mycobacterium tuberculosis H37Rv ATCC 27294 at 25 ug/ml after 7 days by microplate Alamar blue assay relative to control; assay type: functional; conditions: H37Rv ATCC 27294, 168 h; procedure, shortened: as §1
[10] = test system: Mycobacterium tuberculosis; assay: Antimycobacterial activity against Mycobacterium tuberculosis H37Rv ATCC 27294 at 12.5 ug/ml after 7 days by microplate Alamar blue assay relative to control; assay type: functional; conditions: H37Rv ATCC 27294, 168 h; procedure, shortened: as §1
[11] = test system: Mycobacterium tuberculosis; assay: Antimycobacterial activity against Mycobacterium tuberculosis H37Rv ATCC 27294 at 12.5 to 50 ug/ml after 7 days by microplate Alamar blue assay relative to control; assay type: functional; procedure, shortened: as §1
[12] = test system: Mycobacterium tuberculosis; assay: Antimycobacterial activity against Mycobacterium tuberculosis H37Rv ATCC 27294 at 3.13 ug/ml after 7 days by microplate Alamar blue assay relative to control; assay type: functional; conditions: H37Rv ATCC 27294, 168 h; procedure, shortened: as §1
[13] = test system: Mycobacterium tuberculosis; assay: Antimycobacterial activity against Mycobacterium tuberculosis H37Rv ATCC 27294 at 1.56 ug/ml after 7 days by microplate Alamar blue assay relative to control; assay type: functional; conditions: H37Rv ATCC 27294, 168 h; procedure, shortened: as §1
[14] = test system: Mycobacterium tuberculosis; assay: Antimycobacterial activity against Mycobacterium tuberculosis H37Rv ATCC 27294 at 6.25 ug/ml after 7 days by microplate Alamar blue assay relative to control; assay type: functional; conditions: H37Rv ATCC 27294, 168 h; procedure, shortened: as §1
[15] = test system: Mycobacterium tuberculosis; assay: Antimycobacterial activity against Mycobacterium tuberculosis H37Rv ATCC 27294 at 0.31 ug/ml after 7 days by microplate Alamar blue assay relative to control; assay type: functional; conditions: H37Rv ATCC 27294, 168 h; procedure, shortened: as §1
[16] = test system: Mycobacterium tuberculosis; assay: Antimycobacterial activity against Mycobacterium tuberculosis H37Rv SRI 1345 after 7 days by broth microdilution assay; assay type: functional; conditions: H37Rv SRI 1345, 168 h
[17] = test system: Mycobacterium tuberculosis; assay: Antimycobacterial activity against Mycobacterium tuberculosis H37Rv SRI 1345 infected in mouse J774A1 cells assessed as reduction in bacterial growth at 0.1 ug/ml after 7 days relative to control; assay type: functional, J774.A1
Procedure, shortened: (§2)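 Murine J774 macrophages grown in RPMI 1640 with L-glutamine and FBS at 37 °C, 5% CO2. Plated at 2.0 × 10^5 in 10% FBS, switched to 1% FBS next day. Infected 24 h later at MOI 5 for 4 h, washed, then drug added. At 0 and 7 days, cells lysed with SDS, DNase-treated and plated on 7H10 agar for CFU. Duplicates; read-out is log reduction from day 0 to day 7.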

[18] = test system: Mycobacterium tuberculosis; assay: Antimycobacterial activity against Mycobacterium tuberculosis H37Rv SRI 1345 incubated for 7 days under anaerobic condition measured after 7 days of recovery under gaseous condition by low oxygen recovery assay; assay type: functional
[19] = test system: Mycobacterium tuberculosis; assay: Antimycobacterial activity against Mycobacterium tuberculosis H37Rv ATCC 27294 at 0.02 ug/ml after 7 days by microplate Alamar blue assay relative to control; assay type: functional; conditions: H37Rv ATCC 27294, 168 h; procedure, shortened: as §1
[20] = test system: Mycobacterium tuberculosis; assay: […] activity against Mycobacterium tuberculosis H37Rv SRI 1345 after 16 to 21 days; assay type: functional; conditions: read-out: MBC99.9
Procedure, shortened: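 MBC, done after MIC testing in H37Rv SRI 1345: diluted aliquots from wells without macroscopic growth are plated on Middlebrook 7H10 agar and incubated 16–21 days at 37 °C. CFUs are counted. MBC is the lowest concentration giving 99.9% kill; rejection value is ≥40 colonies.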

[21] = Cytotoxicity against mouse J774A1 cells assessed as cell viability at 0.1 ug/ml after 7 days by MTT assay relative to control; assay type: cell-based, J774.A1; conditions: read-out: Activity
Procedure, shortened: (§3)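 Uninfected murine J774 macrophages grown in RPMI 1640 with L-glutamine and FBS at 37 °C, 5% CO2. Cells seeded at 2.0 × 10^5 per well in 10% FBS, then switched to 1% FBS overnight. Run in parallel with the 7-day infection assay. […] Read out by MTT as percent viability.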

[22] = test system: Mycobacterium tuberculosis; assay: Antimycobacterial activity against Mycobacterium tuberculosis H37Rv SRI 1345 infected in mouse J774A1 cells assessed as reduction in bacterial growth at 0.01 ug/ml after 7 days relative to control; assay type: functional, J774.A1; procedure, shortened: as §2
[23] = test system: Mycobacterium tuberculosis; assay: Antimycobacterial activity against Mycobacterium tuberculosis H37Rv SRI 1345 infected in mouse J774A1 cells assessed as reduction in bacterial growth at 1 ug/ml after 7 days relative to control; assay type: functional, J774.A1; procedure, shortened: as §2
[24] = Cytotoxicity against mouse J774A1 cells assessed as cell viability at 0.01 ug/ml after 7 days by MTT assay relative to control; assay type: cell-based, J774.A1; conditions: read-out: Activity; procedure, shortened: as §3
[25] = Cytotoxicity against mouse J774A1 cells assessed as cell viability at 1 ug/ml after 7 days by MTT assay relative to control; assay type: cell-based, J774.A1; conditions: read-out: Activity; procedure, shortened: as §3
[26] = test system: Mycobacterium tuberculosis; assay: Antimycobacterial activity against Mycobacterium tuberculosis H37Rv SRI 1345 at MIC after 7 days by broth microdilution assay relative to control; assay type: functional

## NCC[C@H](O)C(=O)N[C@@H]1C[C@H](N)[C@@H](O[C@H]2O[C@H](CN)[C@@H](O)[C@H](O)[C@H]2O)[C@H](O)[C@H]1O[C@H]1O[C@H](CO)[C@@H](O)[C@H](N)[C@H]1O [AMIKACIN]
[1]
  inhibition (INH): 96%
[2]
  MIC90: 0.16 µM (≈ 0.0937 µg/mL)
[3]
  inhibition at 0.63 µg/mL: 97.3%
[4]
  inhibition at 0.08 µg/mL: 79.8%
[5]
  inhibition (INH): 98%
[6]
  IC50: 0.07 µg/mL (≈ 0.12 µM)
  IC90: 0.08 µg/mL (≈ 0.137 µM)

## N[C@@H]1CONC1=O [CYCLOSERINE]
[7]
  inhibition at 50 µg/mL: 96.3%
[2]
  MIC90: 25 µM (≈ 2.55 µg/mL)
[8]
  inhibition at 100 µg/mL: 97.7%
[9]
  inhibition at 25 µg/mL: 93.9%
[10]
  inhibition at 12.5 µg/mL: 51%
[6]
  IC50: 12.5 µg/mL (≈ 122 µM)
  IC90: 13.5 µg/mL (≈ 132 µM)

## CC[C@@H](CO)NCCN[C@@H](CC)CO [ETHAMBUTOL]
[11]
  inhibition (INH): 89%
[2]
  MIC90: 12.5 µM (≈ 2.55 µg/mL)
[12]
  inhibition at 3.13 µg/mL: 84.3%
[8]
  inhibition at 100 µg/mL: 90%
[13]
  inhibition at 1.56 µg/mL: 69.1%
[6]
  IC50: < 1.56 µg/mL
  IC90: 32.8 µg/mL (≈ 160 µM)
[14]
  inhibition at 6.25 µg/mL: 86.6%

## NNC(=O)c1ccncc1 [ISONIAZID]
[15]
  inhibition at 0.31 µg/mL: 92.9%
[2]
  MIC90: 0.31 µM (≈ 0.0425 µg/mL)
[3]
  inhibition at 0.63 µg/mL: 93.9%
[5]
  inhibition (INH): 94%
[6]
  IC50: 0.18 µg/mL (≈ 1.31 µM)
  IC90: 0.29 µg/mL (≈ 2.11 µM)

## CCc1nc(N)nc(N)c1-c1ccc(Cl)cc1 [PYRIMETHAMINE]
[7]
  inhibition at 50 µg/mL: 69.7%
[2]
  MIC90: 100 µM (≈ 24.9 µg/mL)
[8]
  inhibition at 100 µg/mL: 95.6%
[9]
  inhibition at 25 µg/mL: 26.7%
[6]
  IC50: 37.4 µg/mL (≈ 150 µM)
  IC90: 75 µg/mL (≈ 301 µM)

## CO[C@H]1/C=C/O[C@@]2(C)Oc3c(C)c(O)c4c(O)c(c(/C=N/N5CCN(C)CC5)c(O)c4c3C2=O)NC(=O)/C(C)=C\C=C\[C@H](C)[C@H](O)[C@@H](C)[C@@H](O)[C@@H](C)[C@H](OC(C)=O)[C@@H]1C [RIFAMPIN]
[16]
  MIC: 0.049 µg/mL (≈ 0.0595 µM)
[17]
  fold change (FC): 0.81
[18]
  INH: 0.13 µg/mL
[19]
  inhibition at 0.02 µg/mL: 61.2%
[2]
  MIC90: 0.04 µM (≈ 0.0329 µg/mL)
[20]
  MBC: 1.56 µg/mL (≈ 1.9 µM)
[21]
  viability at 168 h, 0.1 ug/ml: 93%
[6]
  IC50: 0.02 µg/mL (≈ 0.0243 µM)
  IC90: 0.02 µg/mL (≈ 0.0243 µM)
[22]
  fold change (FC): 0.98
[23]
  fold change (FC): 1.49
[24]
  viability at 168 h, 0.01 ug/ml: 94%
[25]
  viability at 168 h, 1 ug/ml: 85%
[26]
  inhibition (INH): 63%
